{
  "source": "paper PMC10570129",
  "about": "(iScience, 2023)",
  "key": {"[1]": {"target": "PahP (Cycloclasticus sp. P1)", "assay": "SPR"}, "[2]": {"target": "PahR (Cycloclasticus sp. P1)", "assay": "SPR"}, "PahS": {"target": "PahS", "assay": "SPR, PAHs injected over PahS sensor chip", "assay_type": "binding, Cycloclasticus sp. P1", "details": "read-out: KD of PahS for PAH, 20°C", "procedure,_shortened": "(§1)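 Biacore T200 SPR. The PahS protein, at 30 μg/mL in 10 mM sodium acetate (pH 5.5), was covalently immobilised on an L1 chip by primary amine coupling. Each PAH was diluted to 50 μM in PBS running buffer containing 5% DMSO. It was injected for 120 s at 30 μL/min. PAH-free running buffer served as the negative control.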"}, "PahP": {"target": "PahP", "assay": "SPR, PAHs injected over PahP sensor chip", "assay_type": "binding, Cycloclasticus sp. P1", "details": "read-out: KD of PahP for PAH"}, "[3]": {"target": "mutated PahS (Leu370‒Ala370, Leu444‒Ala444, Ala452‒Gly452)", "assay": "SPR, PAHs on site-mutated PahS", "assay_type": "binding, Cycloclasticus sp. P1", "details": "range over three mutated proteins and five PAHs", "procedure,_shortened": "as §1"}, "[4]": {"target": "mutated PahP (Tyr42‒Gly42, Leu135‒Ala135, Tyr-215‒Ala215, Leu-254‒Ala254)", "assay": "SPR, PAHs on site-mutated PahP", "assay_type": "binding, Cycloclasticus sp. P1", "details": "range over mutated PahP and five PAHs", "procedure,_shortened": "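Biacore T200 SPR. PahP protein was diluted in 10 mM sodium acetate (pH 5.5) and amine-coupled to a CM5 chip. PAHs were diluted to 50 μM in PBS running buffer with 5% DMSO. They were injected over the PahP surface for 120 s at 30 μL/min. Running buffer without PAH was the negative control.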"}, "PahP binding to PahS": {"test_system": "PahP binding to PahS", "assay": "SPR, PahP bound to PAH in advance, injected over PahS sensor chip", "set-up": "species or system Cycloclasticus sp. P1", "details": "PahP binds PAH first"}, "[5]": {"target": "PahP-YFP (Cycloclasticus sp. P1)", "assay": "FRET or BRET"}, "[6]": {"target": "PahP and PahR of the PahK-PahP and PahK-PahR reporter cells", "assay": "FRET or BRET"}, "[7]": {"target": "PahP (Cycloclasticus sp. P1)", "assay": "SPR", "remark": "listed apart in the source"}, "[8]": {"target": "PahP (Cycloclasticus sp. P1)", "assay": "SPR", "remark": "listed apart in the source"}, "[9]": {"target": "PahK (Cycloclasticus sp. P1)", "assay": "SPR"}},
  "note": "Where two headings read alike, the source gives them in different places.",
  "data": [
    {"molecule": "PahK (natural protein)", "values": [
      {"measurement": "Kd", "setting": "[1]", "result": 9.8, "unit": "nM"},
      {"measurement": "Kd", "setting": "[2]", "result": 18.9, "unit": "nM"}
    ]},
    {"molecule": "c1cc2ccc3cccc4ccc(c1)c2c34", "note": "[pyrene]", "values": [
      {"measurement": "Kd", "setting": "PahS", "result": 21.1, "unit": "nM"},
      {"measurement": "Kd", "setting": "PahP", "result": 14.4, "unit": "nM"},
      {"measurement": "KD of the mutated PahS proteins with PAHs", "setting": "[3]", "result": "10^−3 to 10^−4 M"},
      {"measurement": "KD of site-mutated PahP with PAHs", "setting": "[4]", "result": "10^−3 to 10^−4 M"},
      {"measurement": "binding affinity of PahP with PahS compared to that without PAH", "setting": "PahP binding to PahS", "result": "lowered"}
    ]},
    {"molecule": "c1ccc2c(c1)Cc1ccccc1-2", "note": "[fluorene]", "values": [
      {"measurement": "Kd", "setting": "PahS", "result": 179, "unit": "nM"},
      {"measurement": "Kd", "setting": "PahP", "result": 17.4, "unit": "nM"},
      {"measurement": "KD of the mutated PahS proteins with PAHs", "setting": "[3]", "result": "10^−3 to 10^−4 M"},
      {"measurement": "KD of site-mutated PahP with PAHs", "setting": "[4]", "result": "10^−3 to 10^−4 M"}
    ]},
    {"molecule": "CFP-PahS (natural protein)", "values": [
      {"measurement": "FRET efficiency", "setting": "[5]", "result": 19.7, "unit": "%"}
    ]},
    {"molecule": "CFP-PahK (natural protein)", "values": [
      {"measurement": "FRET efficiency", "setting": "[6]", "result": "16.7 to 21.4", "unit": "%"}
    ]},
    {"molecule": "PahS (natural protein)", "values": [
      {"measurement": "Kd", "setting": "[7]", "result": 2.12, "unit": "nM"},
      {"measurement": "Kd", "setting": "[8]", "result": 2.97, "unit": "nM"},
      {"measurement": "Kd", "setting": "[9]", "result": 174000, "unit": "nM"},
      {"measurement": "Kd", "setting": "[1]", "result": 92, "unit": "nM"},
      {"measurement": "Kd", "setting": "[2]", "result": 119000, "unit": "nM"}
    ]},
    {"molecule": "c1ccc2c(c1)ccc1ccccc12", "note": "[phenanthrene]", "values": [
      {"measurement": "Kd", "setting": "PahS", "result": 21.4, "unit": "nM"},
      {"measurement": "Kd", "setting": "PahP", "result": 19.6, "unit": "nM"},
      {"measurement": "KD of the mutated PahS proteins with PAHs", "setting": "[3]", "result": "10^−3 to 10^−4 M"},
      {"measurement": "KD of site-mutated PahP with PAHs", "setting": "[4]", "result": "10^−3 to 10^−4 M"},
      {"measurement": "binding affinity of PahP with PahS compared to that without PAH", "setting": "PahP binding to PahS", "result": "lowered"}
    ]},
    {"molecule": "c1ccc2cc3ccccc3cc2c1", "note": "[anthracene]", "values": [
      {"measurement": "Kd", "setting": "PahS", "result": 21.7, "unit": "nM"},
      {"measurement": "Kd", "setting": "PahP", "result": 41, "unit": "nM"},
      {"measurement": "KD of the mutated PahS proteins with PAHs", "setting": "[3]", "result": "10^−3 to 10^−4 M"},
      {"measurement": "KD of site-mutated PahP with PAHs", "setting": "[4]", "result": "10^−3 to 10^−4 M"}
    ]},
    {"molecule": "c1ccc2ccccc2c1", "note": "[naphthalene]", "values": [
      {"measurement": "Kd", "setting": "PahS", "result": 14.6, "unit": "nM"},
      {"measurement": "Kd", "setting": "PahP", "result": 5.3, "unit": "nM"},
      {"measurement": "KD of the mutated PahS proteins with PAHs", "setting": "[3]", "result": "10^−3 to 10^−4 M"},
      {"measurement": "KD of site-mutated PahP with PAHs", "setting": "[4]", "result": "10^−3 to 10^−4 M"}
    ]}
  ]
}
